Experimental data reported in ChEMBL document CHEMBL2216753, “Novel 1,4-benzoxazine and 1,4-benzodioxine inhibitors of angiogenesis” (Eur J Med Chem, 2012).
The source made the active and inactive calls. The calls are words filed in the database; no cut-off is given here.

Experiments:
[1] = biological target: Vascular endothelial growth factor receptor 2 (Homo sapiens, UniProt P35968); assay: Inhibition of human recombinant VEGFR2 expressed in Sf9 insect cells assessed as inhibition of poly(Glu,Tyr) 4:1 substrate phosphorylation by radiometric assay
Method in brief: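 Human recombinant GST-fusion VEGFR2 kinase, expressed in Sf9 cells and purified on GSH-agarose, with poly(Glu,Tyr) 4:1 as substrate; phosphorylation read radiometrically. Racemic trifluoroacetate salts tested at 10 concentrations (1 × 10−4 M to 3 × 10−9 M) to give IC50, run in singlicate by a contract lab.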

[2] = Cytotoxicity against human HMEC1 cells at 100 uM after 3 days by coulter counter method; assay type: cell-based; details: hmec-1, 72 h
Method in brief: (§1)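 Cells seeded at 10,000 cells per cm2; after 16 h, fresh medium with test compound added. Cells trypsinized and counted with a Coulter counter on day 4 (BAEC, HeLa, MCF-7) or day 7 (HMEC-1). Cytotoxicity (cell death) was judged after 3 days in culture. HMEC-1 grown in EGM-2 with supplements and growth factors.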

[3] = Cytotoxicity against bovine BAEC cells at 100 uM after 3 days by coulter counter method; assay type: cell-based, Bos taurus; details: cattle, 72 h; method in brief: as §1
HeLa [4] = assay: Cytotoxicity against human HeLa cells at 100 uM after 3 days by coulter counter method; assay type: cell-based; details: 72 h; method in brief: as §1
MCF7 [5] = assay: Cytotoxicity against human MCF7 cells at 100 uM after 3 days by coulter counter method; assay type: cell-based; details: mcf7, 72 h; method in brief: as §1
MAEC [6] = assay: Antimigratory activity against mouse MAEC cell migration after 5 hrs by wound closure assay; assay type: functional, cell-based
Method in brief: (§2)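 Confluent MAEC monolayers wounded with a 1.0-mm wide micropipette tip, then incubated in fresh medium with test compound. Wounds photographed after 5 h and width calculated from digital images. Mean ± SD of 2–4 independent experiments; Student t test, p < 0.05 significant.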

[7] = (§3) Antimigratory activity against mouse MAEC cell migration at 30 uM after 5 hrs by wound closure assay; assay type: functional; method in brief: as §2
[8] = Antimigratory activity against mouse MAEC cell migration at 10 uM after 5 hrs by wound closure assay; assay type: functional; method in brief: as §2
HMEC-1 [9] = assay: Antiangiogenic activity in human HMEC1 cells assessed as inhibition of tube formation at 10 uM after 4 to 6 hrs by matrigel assay; assay type: functional, cell-based
Method in brief: (§4)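 HMEC-1 (60,000 cells) seeded on matrigel (10 mg/mL) after 30 min gelling at 37 °C, in DMEM containing test compound; after 4–6 h cells photographed and tubes scored 0 (none) to 3 (maximal, like untreated control). Mean ± SD of 2–4 independent experiments; Student t test, p < 0.05 significant.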

HMEC-1 [10] = assay: Antiangiogenic activity in human HMEC1 cells assessed as inhibition of tube formation after 4 to 6 hrs by matrigel assay; assay type: functional, cell-based; method in brief: as §4
HMEC-1 [11] = assay: Antiangiogenic activity in human HMEC1 cells assessed as inhibition of tube formation at 100 uM after 4 to 6 hrs by matrigel assay; assay type: functional, cell-based; method in brief: as §4
[12] = Antiproliferative activity against human HMEC1 cells after 7 days by coulter counter method; assay type: functional, cell-based; details: HMEC-1, 168 h
HeLa [13] = assay: Antiproliferative activity against human HeLa cells after 4 days by coulter counter method; assay type: functional, cell-based; details: 96 h
[14] = Antiproliferative activity against bovine BAEC cells after 4 days by coulter counter method; assay type: functional, cell-based; details: Bos taurus, 96 h
HMEC-1 [15] = assay: Antiangiogenic activity in human HMEC1 cells assessed as inhibition of tube formation at 30 uM after 4 to 6 hrs by matrigel assay; assay type: functional, cell-based; method in brief: as §4
MCF7 [16] = assay: Antiproliferative activity against human MCF7 cells after 4 days by coulter counter method; assay type: functional, cell-based; details: MCF7, 96 h
[17] = Cytotoxicity against human HMEC1 cells at 30 uM after 3 days by coulter counter method; assay type: cell-based; details: hmec-1, 72 h; method in brief: as §1
[18] = Cytotoxicity against bovine BAEC cells at 30 uM after 3 days by coulter counter method; assay type: cell-based, Bos taurus; details: cattle, 72 h; method in brief: as §1
HeLa [19] = assay: Cytotoxicity against human HeLa cells at 30 uM after 3 days by coulter counter method; assay type: cell-based; details: 72 h; method in brief: as §1
MCF7 [20] = assay: Cytotoxicity against human MCF7 cells at 30 uM after 3 days by coulter counter method; assay type: cell-based; details: mcf7, 72 h; method in brief: as §1
MAEC [21] = assay: as §3; assay type: functional; method in brief: as §2
[22] = Antimigratory activity against mouse MAEC cell migration at 3 uM after 5 hrs by wound closure assay; assay type: functional; method in brief: as §2
Gallus gallus [23] = species on record: Gallus gallus; assay: Antiangiogenic activity in chicken embryo chorioallantoic membrane model at 250 nmol/disc after 3 days; assay type: functional, tissue-based
Gallus gallus [24] = species on record: Gallus gallus; assay: Antiangiogenic activity in chicken embryo chorioallantoic membrane model assessed as degradation of immature existing blood vessels at 40 to 250 nmol/disc after 3 days; assay type: functional, tissue-based
Gallus gallus [25] = species on record: Gallus gallus; assay: Antiangiogenic activity in chicken embryo chorioallantoic membrane model assessed as destruction of vessels with bleeding at 20 nmol/disc after 3 days; assay type: functional, tissue-based
Prothrombin = Prothrombin (Homo sapiens, UniProt P00734); assay: Inhibition of thrombin
Gallus gallus [26] = species on record: Gallus gallus; assay: Antiangiogenic activity in chicken embryo chorioallantoic membrane model assessed as inhibition of chorioallantoic membrane vascularization at 100 to 250 nmol/disc after 3 days; assay type: functional, tissue-based
Gallus gallus [27] = species on record: Gallus gallus; assay: Antiangiogenic activity in chicken embryo chorioallantoic membrane model assessed as inhibition of pre-existing mature vessel at 100 to 250 nmol/disc after 3 days; assay type: functional, tissue-based

Sequence of Vascular endothelial growth factor receptor 2 (P35968 whole entry, the tested form may be a part): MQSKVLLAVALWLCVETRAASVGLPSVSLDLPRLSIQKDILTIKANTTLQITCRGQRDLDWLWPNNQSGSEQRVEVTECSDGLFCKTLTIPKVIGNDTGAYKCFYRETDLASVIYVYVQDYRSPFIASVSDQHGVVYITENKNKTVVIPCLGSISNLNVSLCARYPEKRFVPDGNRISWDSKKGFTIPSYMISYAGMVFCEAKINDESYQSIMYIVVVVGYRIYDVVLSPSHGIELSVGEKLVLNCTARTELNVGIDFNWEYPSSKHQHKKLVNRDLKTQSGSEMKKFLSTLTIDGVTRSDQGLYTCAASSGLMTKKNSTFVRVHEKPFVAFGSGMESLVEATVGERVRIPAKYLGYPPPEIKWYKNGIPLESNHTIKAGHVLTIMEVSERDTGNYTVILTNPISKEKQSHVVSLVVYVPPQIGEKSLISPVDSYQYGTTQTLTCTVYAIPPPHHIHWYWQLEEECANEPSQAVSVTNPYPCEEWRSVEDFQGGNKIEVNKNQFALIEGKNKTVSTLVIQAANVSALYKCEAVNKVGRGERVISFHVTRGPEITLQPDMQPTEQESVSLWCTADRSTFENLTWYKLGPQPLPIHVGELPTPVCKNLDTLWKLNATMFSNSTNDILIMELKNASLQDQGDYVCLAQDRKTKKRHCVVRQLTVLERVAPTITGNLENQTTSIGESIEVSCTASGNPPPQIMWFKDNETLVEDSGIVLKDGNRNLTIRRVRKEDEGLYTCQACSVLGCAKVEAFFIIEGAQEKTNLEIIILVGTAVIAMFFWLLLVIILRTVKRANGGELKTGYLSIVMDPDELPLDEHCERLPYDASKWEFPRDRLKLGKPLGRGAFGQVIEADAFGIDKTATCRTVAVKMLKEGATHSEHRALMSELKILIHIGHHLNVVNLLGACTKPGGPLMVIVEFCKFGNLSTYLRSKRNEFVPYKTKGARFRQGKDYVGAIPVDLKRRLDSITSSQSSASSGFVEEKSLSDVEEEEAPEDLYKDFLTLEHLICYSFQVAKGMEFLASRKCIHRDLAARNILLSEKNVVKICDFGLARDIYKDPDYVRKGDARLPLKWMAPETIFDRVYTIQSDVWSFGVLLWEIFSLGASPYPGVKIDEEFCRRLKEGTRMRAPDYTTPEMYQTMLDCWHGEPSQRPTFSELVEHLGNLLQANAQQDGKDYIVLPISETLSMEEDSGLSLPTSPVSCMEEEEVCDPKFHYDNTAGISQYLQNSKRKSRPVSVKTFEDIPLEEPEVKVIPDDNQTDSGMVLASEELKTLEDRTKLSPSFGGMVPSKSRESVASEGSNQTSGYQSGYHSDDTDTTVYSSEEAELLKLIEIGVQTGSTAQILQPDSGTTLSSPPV

Row | SMILES | Activity [2] | Activity [3] | Activity (HeLa [4]) | Activity (MCF7 [5]) | inhibition (MAEC [6]) | inhibition at 30 µM [7] [%] | inhibition at 10 µM [8] [%] | inhibition (HMEC-1 [9]) | inhibition (HMEC-1 [10]) | IC50 [12] [µM] | IC50 (HeLa [13]) [µM] | IC50 [14] [µM] | inhibition (HMEC-1 [15]) | IC50 (MCF7 [16]) [µM] | Activity [17] | Activity [18] | Activity (HeLa [19]) | Activity (MCF7 [20]) | inhibition at 3 µM [22] [%] | inhibition (Gallus gallus [23]) | also measured
1 | CCOC(=O)C(=O)N(Cc1cccc(F)c1)c1ccc2c(c1)N(C)CC(C)(COc1ccc(C(=N)N)cc1)O2 (racemic) |  |  |  |  |  |  |  |  |  |  |  |  |  |  |  |  |  |  |  |  | IC50 [1]: 80 µM
2 | CCOC(=O)C(=O)N(Cc1cc(F)cc(F)c1)c1ccc2c(c1)OC(C)(CO)CN2C (stereo not given) | Toxic | Toxic | Toxic | Toxic | Dose-dependent effect | > 80 | > 40 | inactive | Active | 89 | 44 | 60 | Active | 45 |  |  |  |  |  |  | inhibition (HMEC-1 [11]): Active
3 | CCOC(=O)C(=O)N(Cc1cc(F)cc(F)c1)c1ccc2c(c1)OC(C)(COc1ccc(C(=N)N)cc1)CN2C (stereo not given) | Toxic | Toxic | Toxic | Toxic | Dose-dependent effect |  | 50 |  | Dose-dependent effect | 6.8 | 6.6 | 4.6 |  | 2.9 | Non-toxic | Non-toxic | Non-toxic | Non-toxic | > 40 | Active | inhibition (MAEC [21]): Active
4 | CCOC(=O)CN(Cc1ccc(F)cc1)c1ccc2c(c1)OC(C)(COc1ccc(C(=N)N)cc1)CN2C (stereo not given) | Toxic | Toxic | Toxic | Toxic | Dose-dependent effect | 95 | 78 | inactive |  | 2.9 | 4 | 2.9 | Active | 5.3 | Toxic | Toxic | Toxic | Toxic | 41 | Active | 
5 | CCOC(=O)CN(Cc1cccc(F)c1)c1ccc2c(c1)N(C)CC(C)(COc1ccc(C(=N)N)cc1)O2 (stereo not given) | Toxic | Toxic | Toxic | Toxic | Dose-dependent effect |  | 50 | inactive |  | 6 | 4.6 | 3.9 | Active | 4.2 | Toxic | Toxic | Toxic | Toxic | > 40 | Active | inhibition (MAEC [21]): Active
6 | CCOC(=O)CN(Cc1cc(F)cc(F)c1)c1ccc2c(c1)N(C)CC(C)(COc1ccc(C(=N)N)cc1)O2 (stereo not given) | Toxic | Toxic | Toxic | Toxic | Dose-dependent effect |  | 50 | inactive |  | 6.7 | 4.5 | 4 | Active | 4.5 | Toxic | Toxic | Toxic | Toxic | > 40 | Active | Activity (Gallus gallus [24]): Active; inhibition (MAEC [21]): Active; Activity (Gallus gallus [25]): Active
7 | CCOC(=O)C(=O)N(Cc1cccc(F)c1)c1ccc2c(c1)N(C)CC(C)(COc1ccc(C(=N)N)cc1)O2 (stereo not given) | Toxic | Toxic | Toxic | Toxic |  |  | 50 |  |  | 7.7 | 20 | 18 |  | 6.5 | Non-toxic | Non-toxic | Non-toxic | Non-toxic | > 40 |  | 
8 | CCOC(=O)C(=O)N(Cc1ccccc1)c1ccc2c(c1)OC(C)(CO)CN2C (stereo not given) | Toxic | Toxic | Toxic | Toxic | Dose-dependent effect | > 80 | > 40 | inactive | Active | > 100 | > 100 | > 100 | Active | > 100 |  |  |  |  |  |  | inhibition (HMEC-1 [11]): Active
9 | CN1CC(C)(COc2ccc(C(=N)N)cc2)Oc2ccc(N(CC(=O)O)Cc3cc(F)cc(F)c3)cc21 (racemic) [listing 1 of 2 here] |  |  |  |  |  |  |  |  |  |  |  |  |  |  |  |  |  |  |  |  | IC50 [1]: 22.5 µM
10 | CCOC(=O)C(=O)N(Cc1ccccc1)c1ccc2c(c1)OC(COc1ccc(C(=N)N)cc1)CO2 (stereo not given) | Non-toxic | Non-toxic | Non-toxic | Non-toxic | Dose-dependent effect | > 80 | > 40 |  | Dose-dependent effect | 22 | 8 | 8.5 |  | 8.7 |  |  |  |  |  | Active | Ki (Prothrombin): 0.178 µM; inhibition (Gallus gallus [26]): Active; Activity (Gallus gallus [27]): inactive
11 | CN1CC(C)(COc2ccc(C(=N)N)cc2)Oc2ccc(N(CC(=O)O)Cc3cc(F)cc(F)c3)cc21 (racemic) [listing 2 of 2 here] |  |  |  |  |  |  |  |  |  |  |  |  |  |  |  |  |  |  |  |  | inhibition [1]: Dose-dependent effect
12 | CCOC(=O)C(=O)N(Cc1ccccc1)c1ccc2c(c1)OC[C@H](COc1ccc(C(=N)N)cc1)O2 | Non-toxic | Non-toxic | Non-toxic | Non-toxic |  |  |  |  |  | 24 | 19 | 12 |  | 9.5 |  |  |  |  |  | Active | Ki (Prothrombin): 0.018 µM
